Reference: ChEMBL document CHEMBL1781959, “Synthesis and in vitro antitumor activity of substituted quinazoline and quinoxaline derivatives: search for anticancer agent” (Eur J Med Chem, 2011)

Columns and labels:
HL-60(TB) = assay: Cytotoxicity against human HL-60(TB) cells after 48 hrs by SRB assay; assay type: cell-based
Procedure, shortened: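 NCI-60 five-dose screen in RPMI 1640 with 5% FBS and 2 mM L-glutamine; 5000–40,000 cells/well, 24 h pre-incubation. DMSO stocks diluted to 0.01, 0.1, 1, 10 and 100 μM final; 48 h at 37 °C, 5% CO2. Fixed with TCA (10% final adherent, 16% suspension), stained with 0.4% SRB, A515. GI50, TGI and LC50 taken from time-zero, control and test absorbances.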

SK-MEL-2 = assay: Growth inhibition of human SK-MEL-2 cells after 48 hrs by SRB assay; assay type: functional; details: SK-MEL-2, 48 h
Procedure, shortened: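 NCI-60 panel cells grown in RPMI 1640 with 5% FBS and 2 mM L-glutamine, then seeded at 5000–40,000 cells/well by doubling time and preincubated for 24 h. Compound in DMSO was tested either at 10^-5 M alone or at 0.01–100 μM in five doses, for 48 h at 37 °C. Cells were fixed with cold TCA (10% final), stained with SRB, and read at 515 nm. GI50 was taken from % growth relative to time-zero and control wells.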

## O=c1c2ccccc2nc(-c2ccco2)n1/N=C/c1ccccc1Cl
HL-60(TB)
  LC50: > 100 µM
SK-MEL-2
  GI50: 6.86 µM
  TGI: > 100 µM
